pIC50: −log10 of the molar value. In brackets after ≈: the same amount, converted by molar mass.
Columns and labels:
Candida parapsilosis = experiment: Antifungal activity against clinical strain Candida parapsilosis by microplate reader assay; format: functional; settings: Lodderomyces parapsilosis
Procedure, shortened: (§1)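 Broth microdilution read by optical density at 630 nm. MIC80 is the first well with about 80% less growth than the drug-free well. Each concentration was run in three replicate wells, and values are means of three independent experiments.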

Cryptococcus neoformans = experiment: Antifungal activity against Cryptococcus neoformans ATCC 32609 by microplate reader assay; format: functional; settings: ATTCC32609; procedure, shortened: as §1
Candida albicans = experiment: Antifungal activity against Candida albicans ATCC 76615 by microplate reader assay; format: functional; settings: ATTCC76615; procedure, shortened: as §1
Candida tropicalis = experiment: Antifungal activity against clinical strain Candida tropicalis by microplate reader assay; format: functional; procedure, shortened: as §1
HCT-116 = experiment: Cytotoxicity against human HCT-116 cells assessed as reduction in cell viability by sulforhodamine B assay; format: functional, cell-based
Procedure, shortened: (§2)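 Cells were kept in RPMI-1640 with 10% FBS, 2 mM L-glutamine, 50 μM β-mercaptoethanol and penicillin/streptomycin, at 37 °C in 5% CO2. SRB assay used 100, 10, 1, 0.1 and 0.01 μM, each in triplicate. Percent inhibition was calculated against solvent control OD. IC50 came from Logit curve fitting and is the mean of three independent experiments.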

HL-60 = experiment: Cytotoxicity against human HL-60 cells assessed as reduction in cell viability by sulforhodamine B assay; format: functional, cell-based; procedure, shortened: as §2
Bel-7402 [1] = experiment: Cytotoxicity against human Bel-7402 cells assessed as reduction in cell viability by sulforhodamine B assay; format: functional, cell-based; procedure, shortened: as §2
A549 = experiment: Cytotoxicity against human A549 cells assessed as reduction in cell viability by sulforhodamine B assay; format: functional, cell-based; procedure, shortened: as §2
[2] = Cytotoxicity against human HO-8910 cells assessed as reduction in cell viability by sulforhodamine B assay; format: functional, cell-based; procedure, shortened: as §2
SPC-A4 = experiment: Cytotoxicity against human SPC-A4 cells assessed as reduction in cell viability by sulforhodamine B assay; format: functional, cell-based; procedure, shortened: as §2
MKN-28 = experiment: Cytotoxicity against human MKN-28 cells assessed as reduction in cell viability by sulforhodamine B assay; format: functional, cell-based; procedure, shortened: as §2
MCF7 = experiment: Cytotoxicity against human MCF7 cells assessed as reduction in cell viability by sulforhodamine B assay; format: functional, cell-based; procedure, shortened: as §2
Bel-7402 [3] = experiment: Antitumor activity against human Bel-7402 cells implanted in BALB/c-nu mouse assessed as tumor growth inhibition at 100 mg/kg, IG administered everyday for 7 days relative to control; format: functional; settings: Bel-7402, po, 168 h, time 7 day, read-out: TGI
Pyricularia oryzae = experiment: Antifungal activity against Pyricularia oryzae P-2B by measuring minimum morphological deformation concentration; format: functional; settings: read-out: MEC
H22 = experiment: Antitumor activity against mouse H22 cells implanted in KM mouse assessed as tumor growth inhibition at 25 mg/kg, IG administered everyday for 7 days relative to control; format: functional; settings: H22, po, 168 h, time 7 day, read-out: TGI
Procedure, shortened: (§3)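 S-180 or H22 cells, about 2.5 × 10⁶ per mouse, injected s.c. in the right axilla of wild-type KM mice. Randomized after 24 h and dosed intragastrically for 7 days; sacrificed 24 h after the last dose. TGI = (W_C − W_T)/W_C × 100% from average tumor weight. n = 8; one-way ANOVA vs vehicle.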

CCRF S-180 = experiment: Antitumor activity against mouse S-180 cells implanted in KM mouse assessed as tumor growth inhibition at 25 mg/kg, IG administered everyday for 7 days relative to control; format: functional; settings: CCRF S-180, po, 168 h, time 7 day, read-out: TGI; procedure, shortened: as §3

Compound	MIC80 (Candida parapsilosis) [µg/mL]	MIC80 (Cryptococcus neoformans) [µg/mL]	MIC80 (Candida albicans) [µg/mL]	MIC80 (Candida tropicalis) [µg/mL]	pIC50 (HCT-116)	pIC50 (HL-60)	pIC50 (Bel-7402 [1])	pIC50 (A549)	pIC50 [2]	pIC50 (SPC-A4)	pIC50 (MKN-28)	pIC50 (MCF7)	inhibition in vivo at 100 mg/kg (Bel-7402 [3]) [%]	minimal effective concentration (Pyricularia oryzae) [µg/mL]	inhibition in vivo at 25 mg/kg (H22) [%]	inhibition in vivo at 25 mg/kg (CCRF S-180) [%]
OC(Cn1cncn1)(Cn1cncn1)c1ccc(F)cc1F [FLUCONAZOLE]	0.5 (≈ 1.63 µM)	2 (≈ 6.53 µM)	0.25 (≈ 0.816 µM)	1 (≈ 3.27 µM)	–	–	–	–	–	–	–	–	–	–	–	–
C=C(C)CCC[C@]1(C)OC(=O)[C@]23CC[C@@H]4C(=CCC5C(C)(C)[C@@H](O[C@@H]6OC[C@@H](OS(=O)(=O)O)[C@H](O)[C@H]6O[C@@H]6O[C@H](C)[C@@H](O[C@@H]7OC[C@@H](O)[C@H](O[C@@H]8O[C@H](CO)[C@@H](O)[C@H](OC)[C@H]8O)[C@H]7OS(=O)(=O)O)[C@H](O)[C@H]6O)CC[C@@]54C)[C@]2(C)C[C@H](OC(C)=O)[C@@H]31.[Na+].[Na+].[Na+] (some centres not stated)	4	16	4	8	6.03	6.19	5.89	6.12	5.72	5.89	5.69	5.75	–	–	–	–
O=c1[nH]c(=O)n(C2CCCO2)cc1F (configuration not stated) [TEGAFUR]	–	–	–	–	–	–	–	–	–	–	–	–	81.8	–	–	–
CO[C@@H]1[C@@H](O)[C@H](O[C@@H]2[C@@H](O)[C@H](O[C@H]3[C@H](O)[C@@H](O)[C@H](O[C@H]4[C@H](O[C@H]5CC[C@@]6(C)C(CC=C7[C@H]6CC[C@]68C(=O)O[C@@](C)(CCC=C(C)C)[C@H]6[C@@H](OC(C)=O)C[C@@]78C)C5(C)C)OC[C@@H](OS(=O)(=O)[O-])[C@@H]4O)O[C@@H]3C)OC[C@H]2O)O[C@H](CO)[C@H]1O.[Na+] (some centres not stated)	32	25	20	30	5.79	5.78	5.62	5.77	5.63	5.44	5.55	5.64	–	–	–	–
C=C(C)CCC[C@]1(C)OC(=O)[C@]23CC[C@@H]4C(=CCC5C(C)(C)[C@@H](O[C@@H]6OC[C@@H](OS(=O)(=O)[O-])[C@H](O)[C@H]6O[C@@H]6O[C@H](C)[C@@H](O[C@@H]7OC[C@@H](O)[C@H](O[C@@H]8O[C@H](CO)[C@@H](O)[C@H](OC)[C@H]8O)[C@H]7O)[C@H](O)[C@H]6O)CC[C@@]54C)[C@]2(C)CC(=O)[C@@H]31.[Na+] (some centres not stated)	25	25	25	25	5.96	5.71	5.89	5.89	5.72	5.82	5.74	5.81	–	–	–	–
CN(C/C=C/C#CC(C)(C)C)Cc1cccc2ccccc12 [TERBINAFINE]	< 0.125	< 0.125	32 (≈ 110 µM)	< 0.125	–	–	–	–	–	–	–	–	–	–	–	–
CCC(C)n1ncn(-c2ccc(N3CCN(c4ccc(OCC5COC(Cn6cncn6)(c6ccc(Cl)cc6Cl)O5)cc4)CC3)cc2)c1=O (configuration not stated) [ITRACONAZOLE]	< 0.125	2 (≈ 2.83 µM)	< 0.125	1 (≈ 1.42 µM)	–	–	–	–	–	–	–	–	–	–	–	–
O=c1[nH]cc(F)c(=O)[nH]1 [FLUOROURACIL]	–	–	–	–	–	–	–	–	–	–	–	–	–	≤ 5	39.4	39.4

From ChEMBL document CHEMBL4811272, “A new sulfated triterpene glycoside from the sea cucumber Colochirus quadrangularis, and evaluation of its antifungal, antitumor and immunomodulatory activities” (Bioorg Med Chem, 2021)
